Experimental findings from ChEMBL document CHEMBL1124175, “Stereoisomers of allenic amines as inactivators of monoamine oxidase type B. Stereochemical probes of the active site” (J Med Chem, 1988) are described below.

The target of data set [1] is T1, Amine oxidase [flavin-containing] B (Bos taurus, UniProt P56560).
T1 sequence (P56560 whole entry): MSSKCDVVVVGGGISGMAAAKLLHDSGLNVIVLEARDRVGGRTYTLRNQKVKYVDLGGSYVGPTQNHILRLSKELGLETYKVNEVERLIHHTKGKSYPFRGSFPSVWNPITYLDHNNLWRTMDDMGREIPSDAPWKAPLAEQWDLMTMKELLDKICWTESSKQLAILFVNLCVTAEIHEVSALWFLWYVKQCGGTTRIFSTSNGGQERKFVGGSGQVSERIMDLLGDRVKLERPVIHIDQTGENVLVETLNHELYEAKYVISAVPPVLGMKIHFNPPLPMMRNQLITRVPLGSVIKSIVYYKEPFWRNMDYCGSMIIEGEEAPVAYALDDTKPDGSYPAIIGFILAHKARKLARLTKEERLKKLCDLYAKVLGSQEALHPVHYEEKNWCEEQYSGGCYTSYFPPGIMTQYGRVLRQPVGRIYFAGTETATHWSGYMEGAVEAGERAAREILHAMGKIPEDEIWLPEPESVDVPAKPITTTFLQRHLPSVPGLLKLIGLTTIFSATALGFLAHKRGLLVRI
As to the kind of experiment: Inhibitory activity against Monoamine Oxidase B of Bovine liver in competitive inhibition assay at 25 degree C (pH=7.4).

Data set [2] addresses T2, Amine oxidase [flavin-containing] B (Rattus norvegicus, UniProt P19643).
T2 sequence (P19643 whole entry): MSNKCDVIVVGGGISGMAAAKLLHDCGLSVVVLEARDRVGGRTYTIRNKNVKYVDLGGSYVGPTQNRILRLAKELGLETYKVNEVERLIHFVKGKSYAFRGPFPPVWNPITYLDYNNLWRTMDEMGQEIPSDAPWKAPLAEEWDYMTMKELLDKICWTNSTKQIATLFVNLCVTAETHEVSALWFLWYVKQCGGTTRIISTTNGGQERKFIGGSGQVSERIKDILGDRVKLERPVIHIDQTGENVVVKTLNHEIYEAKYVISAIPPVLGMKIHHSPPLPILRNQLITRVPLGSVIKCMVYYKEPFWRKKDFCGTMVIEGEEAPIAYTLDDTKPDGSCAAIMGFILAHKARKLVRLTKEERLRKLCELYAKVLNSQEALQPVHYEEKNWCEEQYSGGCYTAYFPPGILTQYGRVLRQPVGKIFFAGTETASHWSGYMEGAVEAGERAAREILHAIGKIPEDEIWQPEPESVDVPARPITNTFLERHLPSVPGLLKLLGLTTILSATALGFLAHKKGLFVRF
Description: Competitive inhibition of Rat liver Monoamine Oxidase B at 37 degree C (pH= 7.4).

In data set [3] the target is T1, Amine oxidase [flavin-containing] B. Description: In vitro inhibition of bovine monoamine oxidase B. The method, boiled down:
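Beef liver mitochondrial MAO was purified and assayed spectrophotometrically in 67 mM potassium phosphate, pH 7.2, at 25 °C. MAO (0.002 unit) was run with benzylamine hydrochloride (100, 200, 300 or 400 µM) and inhibitor at various concentrations. Initial rates of benzaldehyde formation were read at 250 nm, four replicates per combination, and competitive Ki was fitted from the initial rates.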

The species entered for the next data set is Bos taurus. Description: Competitive inhibition of Bovine liver MAO-B at […]. The format is functional.
Data set [4] deals with T1, Amine oxidase [flavin-containing] B. Description: Kinetic parameter for the time dependent inhibition of Bovine liver Monoamine Oxidase B at 25 degrees C (pH= 7.4). As to conditions: cattle; for kinact: read-out: k2 (converted). The essentials:
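Purified beef liver mitochondrial MAO (0.02 unit) was preincubated at 25 °C in 50 mM potassium phosphate, pH 7.4, with allenic amine (1 µM-10 mM). Aliquots taken over time were assayed in duplicate for residual activity against benzylamine at 250 nm. kobsd came from nonlinear fit to E = E0 exp(-kobsd t) + E∞, and k2 and Ki by Kitz-Wilson analysis. For slow inactivators, k2 came from kobsd at one concentration plus a separately measured competitive Ki.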

The target of data set [5] is T2, Amine oxidase [flavin-containing] B. As to the kind of experiment: Competitive inhibition of Rat liver Monoamine Oxidase B at 30 degree C (pH= 7.2).

Broadly, the Ki is a dissociation constant, usually derived from enzyme kinetics or from competition with a known ligand. Read a high Ki as lower affinity. `CN[C@H](C)c1ccccc1` registered a Ki in data set [1] of 630 µM. As for `CN[C@@H](C)c1ccccc1`, the Ki in data set [1] turned out to be 1600 µM. Regarding `CN[C@H](C)Cc1ccccc1`, the Ki in data set [2] turned out to be 550 µM; in data set [1], 800 µM.

In data set [3], `C[C@@H](N)c1ccccc1` gave a Ki of 190 µM. As to `C[C@H](N)c1ccccc1`, the inhibitory constant (Ki) in data set [1] worked out at 520 µM; in the data set listed under Bos taurus, 150 µM.

In data set [1], `CN[C@@H]1CCCc2ccccc21` returned a Ki of 12 µM.

`CN[C@H]1CCCc2ccccc21` gave a Ki in data set [1] of 1.4 µM.

In data set [4], `CC=C=CCN(C)[C@@H](C)c1ccccc1` (mixture of isomers) gave a k2 of 0.012 min⁻¹. Also, in data set [3], the Ki worked out at 2600 µM. In turn, `CC=C=CCN(C)[C@H]1CCCc2ccccc21` (mixture of isomers) showed a k2 in data set [4] of 0.012 min⁻¹. For the same compound, the Ki in data set [3] stood at 150 µM. `CC=C=CCN(C)[C@@H]1CCCc2ccccc21` (mixture of isomers): the k2 in data set [4] is 0.13 min⁻¹. In data set [3], the affinity corresponds to a Ki of 250 µM. On to `CC=C=CCN(C)C[C@H](C)c1ccccc1` (mixture of isomers), for which the kinact in data set [4] was 0.00015 s⁻¹. Further, the Ki in data set [3] was 180 µM.

Turning to `CC=C=CCN(C)C[C@@H](C)c1ccccc1` (mixture of isomers), the kinact in data set [4] was 0.000117 s⁻¹. In data set [3], this compound gave an inhibitory constant (Ki) of 690 µM. For `CC=C=CCN(C)[C@H](C)c1ccccc1` (mixture of isomers), in that order: 0.00733 s⁻¹ and 1800 µM. Consider `CC=C=CCN(C)[C@@H](C)c1ccccc1` (stereo in doubt), for which, in data set [4], the kinact is 0.000117 s⁻¹. In data set [3], this compound yielded an inhibition constant (Ki) of 1100 µM. Regarding `CC=C=CCN(C)[C@H]1CCCc2ccccc21` (stereo in doubt), the k2 in data set [4] was 0.0006 min⁻¹. The same compound gave an inhibitory constant (Ki) in data set [3] of 150 µM. For `CC=C=CCN(C)[C@@H]1CCCc2ccccc21` (stereo in doubt) the same measures were 0.8 min⁻¹ and 200 µM. Regarding `CC=C=CCN(C)[C@H](C)c1ccccc1` (stereo in doubt), the k2 in data set [4] came out at 0.61 min⁻¹. This compound also gave a Ki in data set [3] of 730 µM. With `CC=C=CCN(C)C` (stereo in doubt; 1 (R)), the kinact in data set [4] is 0.00367 s⁻¹. In data set [3], this compound had a Ki of 59 µM. In data set [4], `CC=C=CCN(C)C` (stereo in doubt; 1 (S)) came in with a k2 of 0.29 min⁻¹. This compound also yielded a Ki in data set [3] of 100 µM. In data set [4], `CC=C=CCN(C)Cc1ccccc1.O=C(O)C(=O)O` (stereo in doubt; 2 (R)) came in with a k2 of 1 min⁻¹. This compound also displayed a Ki in data set [3] of 200 µM. In turn, `CC=C=CCN(C)Cc1ccccc1.O=C(O)C(=O)O` (stereo in doubt; 2 (S)) gave a k2 in data set [4] of 0.16 min⁻¹. In data set [3], this compound yielded a Ki of 820 µM. Consider `CC=C=CCN(C)CCc1ccccc1` (stereo in doubt; 4 (R)), for which the k2 in data set [4] was determined as 0.99 min⁻¹. The compound further gave a Ki in data set [3] of 430 µM. For `CC=C=CCN(C)CCc1ccccc1` (stereo in doubt; 4 (S)), in that order: 0.13 min⁻¹ and 650 µM. For the compound `C[C@H](N)Cc1ccccc1` [DEXTROAMPHETAMINE], the Ki in data set [2] amounted to 160 µM; in data set [5], 580 µM; in data set [1] it was 300 µM. In the case of `C[C@@H](N)Cc1ccccc1` [LEVAMFETAMINE], the Ki was found to be 180 µM in data set [2], 760 µM in data set [5] and 380 µM in data set [1].

As to `CN[C@@H](C)Cc1ccccc1` [METHAMPHETAMINE], the values for the Ki in data set [2] and in data set [1] were 270 µM and 550 µM, respectively.
